# The source made the active and inactive calls. No cut-off for these calls is given here.
# How the values were obtained:
# [1] = test system: Plasmodium falciparum; test: Antimalarial activity against chloroquine-resistant, mefloquine-sensitive Plasmodium falciparum W2 assessed as inhibition of [3H]hypoxanthine uptake; format: functional, organism-based
# [2] = test system: Plasmodium falciparum; test: Antimalarial activity against multidrug-resistant Plasmodium falciparum TM91C235 assessed as inhibition of [3H]hypoxanthine uptake; format: functional, organism-based
# [3] = test system: Plasmodium falciparum; test: Antimalarial activity against mefloquine-resistant, chloroquine-sensitive Plasmodium falciparum D6 assessed as inhibition of [3H]hypoxanthine uptake; format: functional, organism-based
# [4] = test system: Plasmodium falciparum; test: Resistance index, ratio of IC50 for Plasmodium falciparum multidrug-resistant TM91C235 to IC50 for mefloquine-resistant, chloroquine-sensitive Plasmodium falciparum D6; format: functional
# [5] = test system: Plasmodium falciparum; test: Resistance index, ratio of IC50 for chloroquine-resistant, mefloquine-sensitive Plasmodium falciparum W2 to IC50 for mefloquine-resistant, chloroquine-sensitive Plasmodium falciparum D6; format: functional
# [6] = test system: Plasmodium falciparum; test: Antimalarial activity against multidrug-resistant Plasmodium falciparum TM91C235 assessed as inhibition of [3H]hypoxanthine uptake in presence of 1 mM folinic acid; format: functional, organism-based
# How it was run: (§1)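 Folinic acid reversal assay, adapted from a folic acid reversal method and run in normal plasma, to rule out DHFR inhibition. Parasite growth inhibition (IC50) is measured with 1 mM folinic acid present and compared with the IC50 obtained without folinic acid.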
# [7] = test system: Plasmodium falciparum; test: Antimalarial activity against mefloquine-resistant, chloroquine-sensitive Plasmodium falciparum D6 assessed as inhibition of [3H]hypoxanthine uptake in presence of 1 mM folinic acid; format: functional, organism-based; how it was run: as §1
SMILES,IC50 [1],IC50 [2],IC50 [3],Ratio IC50 [4],Ratio IC50 [5],Activity [6],Activity [7]
Cl.Cl.Nc1nccc2ccc(NCc3ccccc3)cc12,1400 nM,486 nM,212 nM,2.29,6.59,,
Cl.Cl.Cl.Cl.Nc1nccc2ccc(NCc3ccc(Cl)c(Cl)c3)cc12,455 nM,111 nM,69.1 nM,1.6,6.58,,
Cl.Cl.Nc1nccc2ccc(NCc3cccc(Br)c3)cc12,421 nM,142 nM,103 nM,1.38,4.09,,
Cl.Cl.Nc1nccc2ccc(NCc3cccc(C(F)(F)F)c3)cc12,260 nM,71.9 nM,50.1 nM,1.44,5.2,,
Cl.Cl.Cl.Nc1nccc2ccc(NCc3cccc(Cl)c3)cc12,359 nM,158 nM,64.8 nM,2.44,5.55,Active,Active
Cl.Cl.Cl.Nc1nccc2ccc(NCc3ccc(Cl)cc3)cc12,417 nM,205 nM,73.6 nM,2.78,5.67,Active,Active
CCN(CC)CCCC(C)Nc1ccnc2cc(Cl)ccc12 (configuration not stated),,,,,,Active,Active
CCc1nc(N)nc(N)c1-c1ccc(Cl)cc1,,,,,,inactive,inactive
OC(c1cc(C(F)(F)F)nc2c(C(F)(F)F)cccc12)C1CCCCN1 (configuration not stated) [MEFLOQUINE],,37.4 nM,20.1 nM,1.85,0.289,,
Nc1nc(N)c2cc(NCc3cccc(Br)c3)ccc2n1,2.08 nM,20.8 nM,< 0.142 nM,147,14.6,,
